Most compounds without a hit are left out; they make up all but 11% or so of the library.
D1 mod: allosterically modulates the human D1 dopamine receptor. HEK293 D1, CRE-luciferase, dopamine EC30 potentiation; actives deviate in either direction. B-score at 10 µM. hit rate 5.9% among 58,000. AID 641;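 active = luminescence count or its row- and column-corrected plate score outside the 99.7% band of the plate's sample wells, on either side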
Target sequence (P21728 whole entry, looked up): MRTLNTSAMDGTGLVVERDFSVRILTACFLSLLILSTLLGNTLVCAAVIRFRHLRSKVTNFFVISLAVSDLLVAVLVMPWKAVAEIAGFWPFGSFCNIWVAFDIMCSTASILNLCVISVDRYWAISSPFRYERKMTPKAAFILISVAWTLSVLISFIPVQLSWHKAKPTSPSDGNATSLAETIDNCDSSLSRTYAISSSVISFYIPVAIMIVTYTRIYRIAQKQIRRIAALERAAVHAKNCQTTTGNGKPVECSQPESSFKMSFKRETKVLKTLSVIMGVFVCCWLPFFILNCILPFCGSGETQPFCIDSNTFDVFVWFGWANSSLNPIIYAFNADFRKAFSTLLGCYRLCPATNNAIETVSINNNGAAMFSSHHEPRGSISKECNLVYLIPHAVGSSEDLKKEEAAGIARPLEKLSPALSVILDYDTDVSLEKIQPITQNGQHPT
S1P3 agonist: S1P3 (human) receptor agonism; Q99500; S1P3 NFAT-BLA reporter cells, FRET ratio; relative to 1 µM S1P, basal subtracted; activation, % at 4.5 µM; hit rate 0.1% among 60,000;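 active = activation above the screen-wide mean plus 3 SD, cut at about 4.5% in these data, passing the limit was not always enough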
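Assay system: stable CHO line with human S1P3, Gα16, NFAT-BLA reporter; Detection: FRET β-lactamase substrate fluorescence, excitation 405 nm, 460/535 nm emission ratio, background-subtracted; Read-out: percent activation versus median 1 µM S1P response, basal-subtracted, per plate; Incubation: cells plated overnight, compound 4 h 37 °C, substrate 2 h RT.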
M1 ag: activates the M1 muscarinic receptor; CHO-M1 cells, Fluo-4 calcium fluorescence, agonist mode; stronger effect = higher value; B-score at 10 µM; hit rate 3% among 64,000; AID 626;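 active = fluorescence rise, raw or as B-score row- and column-corrected plate score, outside the 99.7% band of its plate's samples, either direction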
S1P1 ag pot: S1P1 (human) agonism or agonism potentiation; P21453; S1P1 CRE-bla cells, forskolin, beta-lactamase FRET, potentiator mode; S1P1 agonist co-added at EC20, 2 nM; 100% = saturating reference agonist, 0% = basal; activation, % at 9.5 µM; hit rate 0.57% among 56,000; AID 449;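 active = activation above a cutoff set at the mean activation of all tested compounds plus 3 SD, cut at about 54% in these data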;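 note: forskolin at 4 µM as EC80 and the EC20 agonist is SEW2871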
M1 antagonist: blocks the rat M1 muscarinic receptor response to acetylcholine | AID 628 | B-score at 10 µM | CHO-M1 cells, Fluo-4 calcium, ACh EC80 antagonist mode; stronger effect = lower value | hit rate 3.4% among 64,000;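 active = calcium fluorescence response, raw or row-and-column corrected B-score, differing from the plate sample mean either way at a set confidence level, mostly lower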
M1 antag conf: confirmation of rat M1 muscarinic receptor antagonists; shares compounds with M1 antagonist; CHO-M1 cells, Fluo-4 calcium, ACh EC80 antagonism; stronger effect = lower value; calcium response (max-min fluorescence) at 10 µM; hit rate 43% among 1,700; AID 677;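 active = calcium response below the same-plate mean of wells given acetylcholine alone at its 80%-effect dose, minus 3 SD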
mGluR4 antag: mGluR4 (human) activity, M1 antagonist secondary assay; hit rate 0.9% among 1,700; fluorescence response (max-min) at 10 µM; shares compounds with M1 antagonist; CHO-mGluR4 calcium flux, Fluo-4 fluorescence, glutamate EC80; stronger effect = lower value;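 active = fluorescence response below the plate's average for near-maximal glutamate wells, less 3 SD of those wells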;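 note: raw unnormalized fluorescence span taken in the window right after glutamate addition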
Hits are given with their value; . = inactive; / = no result shown.

SMILES	D1 mod	S1P3 agonist	M1 ag	S1P1 ag pot	M1 antagonist	M1 antag conf	mGluR4 antag
Nc1nonc1-n1nnc(C(=O)O)c1-c1cccs1	.	.	.	.	.	/	/
CCOC(=O)NC(Nc1sc2c(c1C(=O)OC)CCN(C)C2)(C(F)(F)F)C(F)(F)F	.	.	.	.	-1.4	.	.
Cn1c(C(=O)N(Cc2ccccc2)Cc2cccs2)cc2sccc21	.	.	.	.	.	/	/
C[N+]12CCC(CC1)C(OC(=O)C(O)(c1ccccc1)c1ccccc1)C2 (centres undefined)	.	.	.	.	-16	16	.
Cc1csc2nc(CCNS(=O)(=O)c3ccc4c(c3)OCCO4)cn12	.	.	.	.	-2.6	.	.
CC1(C)NC(=O)N(CC(O)COc2cc3ccccc3cc2C(=O)N2CCCCC2)C1=O (centres undefined)	/	.	.	.	-3	.	.
Cc1cc(N2CCCCC2)n2nc(C)c(-c3ccccc3)c2n1	.	.	.	.	.	/	/
O=C(c1ccc(S(=O)(=O)N2CCOCC2)cc1)N1CCc2ccccc2C1	.	.	.	/	.	/	/
NCCCC(=O)N1c2ccccc2Sc2ccccc21	.	.	.	.	-13	59	.
Cc1nnc(Sc2nc3c(c(=O)n(C)c(=O)n3C)n2Cc2ccc(Cl)cc2)s1	/	.	/	.	/	/	/
C/C(N)=C(/C#N)C(=O)CSc1nnc(Nc2c(C)cccc2C)s1	.	.	.	.	.	/	/
CCOC(=O)c1cnn2c(C)cc(-c3ccc(F)cc3)nc12	.	.	.	.	.	/	/
COCCCNc1nc2c(c(=O)[nH]c(=O)n2C)n1CC(O)COc1ccccc1C (centres undefined)	.	.	.	.	-3.6	.	.
COc1ccc(C(C)=O)c2c1OCCO2	.	.	.	.	-2.2	.	.
COc1ccccc1-n1c(C)nnc1SCC(N)=O	.	.	.	.	-4.3	.	.
CC(=O)c1ccccc1OCC(O)CN1CCN(C(c2ccccc2)c2ccccc2)CC1 (centres undefined)	/	.	.	.	-7.9	133	.
COC(=O)C1C(=O)c2c([nH]c(C(=O)OCCOC(C)C)c2C)CC1C (centres undefined)	.	/	.	/	-2.9	.	.
CC1CCN(CCCNC(=O)Cc2c(C(=O)O)n(C)c3ccccc23)CC1	.	.	.	.	.	/	/
OC(C#CCN1CCOCC1)(c1ccccc1)C1CC1 (centres undefined)	.	.	.	.	.	/	/
O=C(Cn1nnc(-c2ccncc2)n1)N(C1CCCCC1)C1CCCCC1	.	.	.	.	.	/	/
O=C(CN1CCCC1)N1c2ccccc2Sc2ccccc21	.	.	.	.	-19	.	.
O=C(CN1CCC(n2nnc3cc(F)ccc32)CC1)N1CCc2ccccc2C1	/	.	.	.	.	/	/
CCOC(=O)C1CCN(C(=O)CSC2=NCCS2)CC1	.	.	.	.	.	/	/
Nc1nc2ccccc2n1/N=C/c1ccc(Br)cc1	.	.	.	.	-6.7	.	.
C=CCNc1nc2c(c(=O)n(C)c(=O)n2C)n1CC(=C)C	.	.	.	.	.	/	/
SMILES	D1 mod	S1P3 agonist	M1 ag	S1P1 ag pot	M1 antagonist	M1 antag conf	mGluR4 antag
COC(=O)C1C(=O)NC(SC)=C(C#N)C1c1ccccc1F (centres undefined)	/	.	.	.	.	/	/
CCOc1cc(S(=O)(=O)NCc2ccco2)c(OCC)cc1-n1cnnn1	.	.	.	.	.	/	/
Nc1c(S(=O)(=O)c2cccs2)c2nc3ccccc3nc2n1/N=C/c1cccc(O)c1	.	.	.	.	-14	.	.
Cc1cc(C)nc(SCc2nnc(SCc3ccccc3Cl)o2)n1	.	.	.	.	-4.5	.	.
COC(=O)COc1ccc(S(=O)(=O)Nc2ccc(NC(C)=O)cc2)cc1C	.	.	.	.	-3.1	.	.
CCOC(=O)Cc1nnc(NC(=O)c2cccc(OCC)c2)s1	.	.	.	.	.	/	/

Screening data: PubChem BioAssay, several laboratories
